{
  "source": "paper PMC4562428",
  "about": "(Bioorganic & medicinal chemistry, 2015)",
  "key": {"SERT": {"molecular_target": "SERT (Rattus norvegicus, UniProt P31652)", "sequence (P31652 whole entry)": "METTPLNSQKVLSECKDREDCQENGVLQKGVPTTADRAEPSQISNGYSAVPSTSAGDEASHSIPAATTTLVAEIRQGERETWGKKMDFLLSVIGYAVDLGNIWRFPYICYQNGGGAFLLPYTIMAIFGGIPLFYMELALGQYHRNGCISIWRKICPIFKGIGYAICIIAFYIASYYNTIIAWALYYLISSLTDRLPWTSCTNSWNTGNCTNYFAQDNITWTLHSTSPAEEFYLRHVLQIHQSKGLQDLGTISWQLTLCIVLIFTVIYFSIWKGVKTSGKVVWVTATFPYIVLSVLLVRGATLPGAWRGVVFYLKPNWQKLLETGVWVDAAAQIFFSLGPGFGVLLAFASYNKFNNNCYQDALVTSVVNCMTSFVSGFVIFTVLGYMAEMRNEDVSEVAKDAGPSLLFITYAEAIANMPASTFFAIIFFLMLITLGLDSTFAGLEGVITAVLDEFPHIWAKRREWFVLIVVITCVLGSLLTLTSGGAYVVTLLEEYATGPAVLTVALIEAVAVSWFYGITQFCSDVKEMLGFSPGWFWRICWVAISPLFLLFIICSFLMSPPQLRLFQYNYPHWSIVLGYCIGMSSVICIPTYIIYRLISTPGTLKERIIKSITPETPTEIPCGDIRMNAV", "assay": "[3H]5-HT release at SERT in rat brain synaptosomes", "assay_type": "biochemical", "outline": "(§1)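 Rat synaptosomes in 1 μM reserpine (brain minus caudate/cerebellum for SERT and NET; caudate for DAT), preloaded 1 h in Krebs-phosphate with 5 nM [3H]5-HT (SERT) or 9 nM [3H]MPP+ (NET, DAT). Blockers of competing transporters were included. Test compound was run as 8-point curves from 10 to 10,000 nM, in triplicate on three occasions. Filtration and scintillation counting; EC50 from non-linear regression.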"}, "DAT": {"molecular_target": "DAT (Rattus norvegicus, UniProt P23977)", "sequence (P23977 whole entry)": "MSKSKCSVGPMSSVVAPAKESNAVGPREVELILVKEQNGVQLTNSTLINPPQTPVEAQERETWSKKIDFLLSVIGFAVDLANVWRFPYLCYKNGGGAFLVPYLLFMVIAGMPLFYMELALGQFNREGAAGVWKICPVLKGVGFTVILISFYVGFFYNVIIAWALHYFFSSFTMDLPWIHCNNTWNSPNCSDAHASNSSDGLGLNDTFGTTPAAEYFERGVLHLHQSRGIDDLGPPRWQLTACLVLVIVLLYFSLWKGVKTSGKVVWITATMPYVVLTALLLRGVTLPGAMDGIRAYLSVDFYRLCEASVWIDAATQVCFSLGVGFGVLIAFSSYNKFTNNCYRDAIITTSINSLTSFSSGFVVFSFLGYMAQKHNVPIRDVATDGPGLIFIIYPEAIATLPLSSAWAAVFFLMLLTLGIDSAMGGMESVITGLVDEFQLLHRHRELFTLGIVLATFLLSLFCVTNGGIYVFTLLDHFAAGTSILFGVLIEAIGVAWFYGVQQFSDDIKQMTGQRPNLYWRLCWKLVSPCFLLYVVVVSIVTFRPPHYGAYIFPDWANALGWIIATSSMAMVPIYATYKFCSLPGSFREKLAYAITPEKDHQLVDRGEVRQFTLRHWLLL", "assay": "[3H]MPP+ release at DAT in rat caudate synaptosomes", "assay_type": "biochemical"}, "NET": {"molecular_target": "NET (Rattus norvegicus, UniProt Q63380)", "sequence (Q63380 1-617)": "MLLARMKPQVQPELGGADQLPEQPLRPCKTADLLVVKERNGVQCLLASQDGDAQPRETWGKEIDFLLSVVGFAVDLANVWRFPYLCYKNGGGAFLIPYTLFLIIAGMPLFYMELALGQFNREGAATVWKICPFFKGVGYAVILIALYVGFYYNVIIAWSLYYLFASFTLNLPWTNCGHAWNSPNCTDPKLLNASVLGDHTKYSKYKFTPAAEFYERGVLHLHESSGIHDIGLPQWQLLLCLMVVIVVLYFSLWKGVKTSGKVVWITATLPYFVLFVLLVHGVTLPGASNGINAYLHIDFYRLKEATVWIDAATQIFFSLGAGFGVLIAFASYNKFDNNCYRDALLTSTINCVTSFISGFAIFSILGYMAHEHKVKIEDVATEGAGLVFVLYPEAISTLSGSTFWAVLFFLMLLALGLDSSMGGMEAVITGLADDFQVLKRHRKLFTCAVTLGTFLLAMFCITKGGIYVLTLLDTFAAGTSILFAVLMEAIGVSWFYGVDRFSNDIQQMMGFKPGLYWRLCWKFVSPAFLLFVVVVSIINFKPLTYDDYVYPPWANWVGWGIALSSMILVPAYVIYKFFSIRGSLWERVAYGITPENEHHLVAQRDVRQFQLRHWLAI", "assay": "[3H]MPP+ release at NET in rat brain synaptosomes", "assay_type": "biochemical"}, "SERT, DAT, and NET": {"tested_on": "SERT, DAT, and NET", "assay_type": "biochemical, rat", "details": "SERT versus DAT and NET", "outline": "as §1"}, "[1]": {"details": "cited from earlier work; for MDMA-like effects in humans: human"}, "[2]": {"details": "S(+) versus R(−) isomer of EDMA"}},
  "note": "Structures can show the parent of a compound that is named as a salt. Where two headings read alike, the source gives them in different places.",
  "data": [
    {"smiles": "CNC(C)Cc1ccc2c(c1)OCCO2", "note": "(racemic) [(±)EDMA (3), (±)-1-(3,4-Ethylenedioxyphenyl)-N-methyl-2-aminopropane hydrochloride]", "values": [
      {"measurement": "release potency at SERT relative to potency at DAT", "setting": "SERT; SERT versus DAT", "result": "approximately six times"},
      {"measurement": "release potency at SERT relative to potency at NET", "setting": "SERT; SERT versus NET", "result": "three times"},
      {"measurement": "potency as releaser at SERT relative to (±)MDMA (1)", "setting": "SERT; compared with (±)MDMA (1)", "result": "approximately half the potency"},
      {"measurement": "fold less potent than (±)MDMA (1) as releaser at DAT", "setting": "DAT; compared with (±)MDMA (1)", "result": 8, "unit": "fold"},
      {"measurement": "fold less potent than (±)MDMA (1) as releaser at NET", "setting": "NET; compared with (±)MDMA (1)", "result": 4.5, "unit": "fold"},
      {"measurement": "transporter selectivity as releaser", "setting": "SERT, DAT, and NET", "result": "slightly more selective for SERT over DAT and NET"},
      {"measurement": "MDMA-like effects in humans", "setting": "[1]; 200 mg", "result": "fails to produce similar effects"},
      {"measurement": "MDMA-like effects in humans", "setting": "[1]; 250 mg", "result": "threshold"}
    ]},
    {"smiles": "CNC(C)Cc1ccc2c(c1)OCO2", "note": "(racemic) [(±)MDMA (1), N-methyl-(3,4-methylenedioxyphenyl)-2-aminopropane, reference compound]", "values": [
      {"measurement": "transporter selectivity as releaser", "setting": "SERT, DAT, and NET", "result": "nearly equipotent"},
      {"measurement": "behaviorally active total human dose", "setting": "[1]; p.o.", "result": "80 to 150", "unit": "mg"}
    ]},
    {"smiles": "CN[C@H](C)Cc1ccc2c(c1)OCCO2", "note": "[R(−)EDMA [(R)3], R(−)1-(3,4-Ethylenedioxyphenyl)-N-methyl-2-aminopropane hydrochloride]", "values": [
      {"measurement": "transporter selectivity as releaser", "setting": "SERT, DAT, and NET", "result": "more SERT-selective"}
    ]},
    {"smiles": "CN[C@@H](C)Cc1ccc2c(c1)OCCO2", "note": "[S(+)EDMA [(S)3], S(+)1-(3,4-Ethylenedioxyphenyl)-N-methyl-2-aminopropane hydrochloride]", "values": [
      {"measurement": "fold more potent than R(−) enantiomer at SERT", "setting": "SERT; [2]", "result": "about 6 fold"},
      {"measurement": "fold more potent than R(−) enantiomer at DAT", "setting": "DAT; [2]", "result": 50, "unit": "fold"},
      {"measurement": "fold more potent than R(−) enantiomer at NET", "setting": "NET; [2]", "result": 8, "unit": "fold"}
    ]}
  ]
}
